This passage reports inhibition results from ChEMBL document CHEMBL3259629, “Discovery and optimization of piperidyl-1,2,3-triazole ureas as potent, selective, and in vivo-active inhibitors of α/β-hydrolase domain containing 6 (ABHD6)” (J Med Chem, 2013).

One assay deals with Mus musculus. Description: In vivo inhibition of ABHD6 in C57Bl/6 mouse liver at 20 mg/kg, ip after 4 hrs by FP-rhodamine/HT-10-labelled gel-based competitive assay. Further details: dose 20 mg/kg. Type of assay: functional, organism-based. An outline of the steps:
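C57Bl/6 mice dosed i.p. at 1–40 mg kg⁻¹ in 18:1:1 saline/ethanol/PEG40, 10 μL g⁻¹, for 4 hr, then killed. Brain and liver membrane proteomes labelled with FP-rhodamine or HT-01 (1 μM, 30 min, 37 °C) and resolved by SDS-PAGE with in-gel fluorescence scanning.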

Assay [1] concerns the target Dipeptidyl peptidase 9 (Mus musculus) (UniProt Q8BVG4). The conditions noted are these: Neuro2a, 3 nM.
The target in assay [2] is Platelet-activating factor acetylhydrolase 2, cytoplasmic (Mus musculus) (UniProt Q8VDG7). The conditions noted are these: Neuro2a, 3 nM.
Assay [3] deals with Dipeptidyl peptidase 2 (Mus musculus) (UniProt Q9ET22). The conditions noted are these: Neuro2a, 3 nM.
In assay [4] the target is T1, Presenilin-associated rhomboid-like protein, mitochondrial (Mus musculus) (UniProt Q5XJY4).
T1 sequence (whole entry): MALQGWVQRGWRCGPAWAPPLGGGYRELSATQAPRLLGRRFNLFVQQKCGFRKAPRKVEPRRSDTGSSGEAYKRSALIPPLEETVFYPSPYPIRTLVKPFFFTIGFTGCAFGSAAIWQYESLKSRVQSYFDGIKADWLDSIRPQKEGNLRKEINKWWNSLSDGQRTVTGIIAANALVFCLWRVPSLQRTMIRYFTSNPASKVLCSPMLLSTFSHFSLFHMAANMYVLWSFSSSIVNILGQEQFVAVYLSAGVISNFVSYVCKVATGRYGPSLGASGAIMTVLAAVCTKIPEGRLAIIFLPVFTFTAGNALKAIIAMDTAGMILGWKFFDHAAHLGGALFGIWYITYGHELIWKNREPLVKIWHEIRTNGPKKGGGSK
Conditions: Neuro2a, 3 nM.

In assay [5] the target is T2, Phospholipase DDHD1 (Mus musculus) (UniProt Q80YA3).
T2 sequence (whole entry): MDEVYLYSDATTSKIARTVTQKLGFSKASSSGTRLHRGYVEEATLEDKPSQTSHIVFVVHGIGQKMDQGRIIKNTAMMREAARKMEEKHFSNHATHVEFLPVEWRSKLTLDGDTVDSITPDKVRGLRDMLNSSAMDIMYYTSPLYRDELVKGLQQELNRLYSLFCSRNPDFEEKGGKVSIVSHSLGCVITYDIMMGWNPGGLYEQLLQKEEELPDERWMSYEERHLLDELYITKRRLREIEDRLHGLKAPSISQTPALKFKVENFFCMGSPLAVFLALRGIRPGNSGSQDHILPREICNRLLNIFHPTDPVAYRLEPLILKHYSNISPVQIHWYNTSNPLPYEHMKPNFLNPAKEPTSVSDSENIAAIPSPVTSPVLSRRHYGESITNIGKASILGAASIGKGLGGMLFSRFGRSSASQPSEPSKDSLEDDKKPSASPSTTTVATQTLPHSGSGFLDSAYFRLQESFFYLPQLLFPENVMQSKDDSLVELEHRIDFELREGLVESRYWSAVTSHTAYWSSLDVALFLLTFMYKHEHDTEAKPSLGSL
Conditions: Neuro2a, 3 nM.

For assay [6], the target named is T3, Diacylglycerol lipase-beta (Mus musculus) (UniProt Q91WC9).
T3 sequence (whole entry): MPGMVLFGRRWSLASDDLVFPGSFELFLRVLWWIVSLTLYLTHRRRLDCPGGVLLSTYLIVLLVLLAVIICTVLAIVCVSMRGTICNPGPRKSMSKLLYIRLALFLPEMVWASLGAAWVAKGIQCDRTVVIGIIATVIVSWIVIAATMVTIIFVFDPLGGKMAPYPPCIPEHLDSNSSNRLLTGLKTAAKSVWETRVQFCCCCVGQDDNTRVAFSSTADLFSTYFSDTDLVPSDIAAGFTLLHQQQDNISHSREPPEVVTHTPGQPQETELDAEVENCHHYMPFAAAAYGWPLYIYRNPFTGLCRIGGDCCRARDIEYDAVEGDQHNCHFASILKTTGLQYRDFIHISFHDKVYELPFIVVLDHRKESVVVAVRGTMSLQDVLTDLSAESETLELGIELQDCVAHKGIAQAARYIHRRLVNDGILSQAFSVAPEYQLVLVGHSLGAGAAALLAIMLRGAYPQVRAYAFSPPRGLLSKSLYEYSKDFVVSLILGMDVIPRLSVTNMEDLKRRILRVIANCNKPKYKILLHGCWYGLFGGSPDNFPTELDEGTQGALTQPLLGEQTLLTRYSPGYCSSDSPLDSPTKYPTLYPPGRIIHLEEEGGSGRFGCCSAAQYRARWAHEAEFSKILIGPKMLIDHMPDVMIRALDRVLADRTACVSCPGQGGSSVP
The conditions noted are these: Neuro2a, 3 nM.

Assay [7] has as its target 1-acylglycerol-3-phosphate O-acyltransferase ABHD5 (Mus musculus) (UniProt Q9DBL9). The conditions noted are these: Neuro2a, 3 nM.
Assay [8] concerns the target T4, Monoacylglycerol lipase ABHD6 (Mus musculus) (UniProt Q8R2Y0).
T4 sequence (whole entry): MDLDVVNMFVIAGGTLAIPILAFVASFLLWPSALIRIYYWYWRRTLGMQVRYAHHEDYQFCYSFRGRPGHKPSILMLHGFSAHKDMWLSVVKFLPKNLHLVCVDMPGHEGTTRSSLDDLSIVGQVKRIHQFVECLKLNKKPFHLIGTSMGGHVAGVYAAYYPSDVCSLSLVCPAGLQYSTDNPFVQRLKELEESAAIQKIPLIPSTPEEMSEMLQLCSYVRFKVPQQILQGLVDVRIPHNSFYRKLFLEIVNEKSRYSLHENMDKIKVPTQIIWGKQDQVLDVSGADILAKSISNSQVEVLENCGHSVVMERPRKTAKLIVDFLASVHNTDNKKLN
The conditions noted are these: Neuro2a, 3 nM.

Calls of active or inactive are those of the source. No cut-off for these calls is given here.

Platelet-activating factor acetylhydrolase 2, cytoplasmic (Mus musculus), sequence (Q8VDG7 whole entry): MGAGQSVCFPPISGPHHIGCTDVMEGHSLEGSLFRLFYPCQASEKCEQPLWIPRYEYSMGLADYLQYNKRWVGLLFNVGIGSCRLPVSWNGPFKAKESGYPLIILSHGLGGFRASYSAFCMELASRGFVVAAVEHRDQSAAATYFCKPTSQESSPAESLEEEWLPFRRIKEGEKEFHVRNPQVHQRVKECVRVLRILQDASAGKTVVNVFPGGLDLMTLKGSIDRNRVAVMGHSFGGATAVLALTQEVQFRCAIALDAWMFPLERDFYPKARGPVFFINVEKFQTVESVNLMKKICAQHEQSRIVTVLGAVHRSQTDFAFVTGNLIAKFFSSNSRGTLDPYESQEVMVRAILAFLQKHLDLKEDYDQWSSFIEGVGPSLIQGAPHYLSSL
1-acylglycerol-3-phosphate O-acyltransferase ABHD5 (Mus musculus), sequence (Q9DBL9 whole entry, looked up): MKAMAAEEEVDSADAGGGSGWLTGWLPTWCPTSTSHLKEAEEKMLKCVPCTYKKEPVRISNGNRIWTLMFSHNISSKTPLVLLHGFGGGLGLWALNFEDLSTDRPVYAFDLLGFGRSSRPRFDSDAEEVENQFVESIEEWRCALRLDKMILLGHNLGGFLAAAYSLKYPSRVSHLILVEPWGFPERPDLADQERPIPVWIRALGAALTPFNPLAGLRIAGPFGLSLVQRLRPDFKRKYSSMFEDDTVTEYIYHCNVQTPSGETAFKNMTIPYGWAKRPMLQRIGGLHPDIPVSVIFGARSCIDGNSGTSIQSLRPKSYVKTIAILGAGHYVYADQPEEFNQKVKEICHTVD
Dipeptidyl peptidase 2 (Mus musculus), sequence (Q9ET22 whole entry): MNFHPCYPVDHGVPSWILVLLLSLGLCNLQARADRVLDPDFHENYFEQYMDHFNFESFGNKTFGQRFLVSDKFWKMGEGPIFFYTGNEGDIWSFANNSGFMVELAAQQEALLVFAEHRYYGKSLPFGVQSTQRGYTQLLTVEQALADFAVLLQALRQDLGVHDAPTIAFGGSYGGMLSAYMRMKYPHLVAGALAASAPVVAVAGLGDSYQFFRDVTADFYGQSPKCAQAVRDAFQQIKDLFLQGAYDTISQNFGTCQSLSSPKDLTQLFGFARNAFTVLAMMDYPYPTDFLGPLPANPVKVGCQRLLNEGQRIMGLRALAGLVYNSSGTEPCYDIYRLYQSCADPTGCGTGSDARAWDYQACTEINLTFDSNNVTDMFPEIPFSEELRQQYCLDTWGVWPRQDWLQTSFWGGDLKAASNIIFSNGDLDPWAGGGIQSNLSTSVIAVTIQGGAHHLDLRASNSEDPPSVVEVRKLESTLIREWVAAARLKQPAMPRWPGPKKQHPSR
Dipeptidyl peptidase 9 (Mus musculus), sequence (Q8BVG4 whole entry): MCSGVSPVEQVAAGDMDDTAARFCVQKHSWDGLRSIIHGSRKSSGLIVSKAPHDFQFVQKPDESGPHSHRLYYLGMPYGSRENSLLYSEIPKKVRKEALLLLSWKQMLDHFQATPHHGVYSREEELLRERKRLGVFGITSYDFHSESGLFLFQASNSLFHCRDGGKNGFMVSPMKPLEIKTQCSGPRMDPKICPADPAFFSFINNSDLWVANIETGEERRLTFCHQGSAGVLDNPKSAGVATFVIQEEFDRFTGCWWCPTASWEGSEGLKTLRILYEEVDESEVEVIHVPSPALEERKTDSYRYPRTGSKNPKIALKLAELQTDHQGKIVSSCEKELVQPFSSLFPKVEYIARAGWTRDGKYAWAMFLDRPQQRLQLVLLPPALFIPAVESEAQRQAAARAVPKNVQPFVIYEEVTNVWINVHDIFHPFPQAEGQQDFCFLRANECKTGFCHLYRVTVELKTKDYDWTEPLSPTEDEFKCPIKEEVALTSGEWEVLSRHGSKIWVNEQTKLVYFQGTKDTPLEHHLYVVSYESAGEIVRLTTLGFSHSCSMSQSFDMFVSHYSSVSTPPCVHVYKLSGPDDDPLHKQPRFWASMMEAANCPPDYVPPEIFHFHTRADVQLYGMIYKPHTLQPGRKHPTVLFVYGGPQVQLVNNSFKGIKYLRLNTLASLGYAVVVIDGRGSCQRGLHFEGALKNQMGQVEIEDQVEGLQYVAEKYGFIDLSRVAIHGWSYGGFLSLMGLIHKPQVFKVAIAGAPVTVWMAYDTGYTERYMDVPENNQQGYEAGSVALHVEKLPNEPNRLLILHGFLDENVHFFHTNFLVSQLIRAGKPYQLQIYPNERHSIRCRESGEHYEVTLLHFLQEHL

By inhibition is commonly meant the change of the read-out against control, counted positive when it falls. As for `O=C(N1CCCCC1c1ccccc1)n1cc(-c2ccc(-c3cccc(CO)c3)cc2)nn1` (racemic), the inhibition entry in the assay on Mus musculus was “Active”. The inhibition in assay [1], in assay [2], in [3], in assay [4], in [5] and in [6] was below 50% throughout. The inhibition is below 50% in [7] and above 90% in assay [8].

Turning to `O=C(c1cccc(-c2ccc(-c3cn(C(=O)N4CCCCC4c4ccccc4)nn3)cc2)c1)N1CCCCC1` (racemic), the inhibition result with Mus musculus is “Active”. Also, the inhibition in [1], in assay [2], in assay [3], in [4], in assay [5] and in [6] was below 50% throughout. Further, the values for the inhibition in assay [7] and in assay [8] were below 50% and above 80%, respectively.

Regarding `O=C(O)c1cccc(-c2ccc(-c3cn(C(=O)N4CCCCC4Cc4ccccc4)nn3)cc2)c1` (racemic), in the assay with Mus musculus, the inhibition entry is “Active”. For the same compound, the inhibition in assay [1], in [2], in assay [3], in [4], in [5] and in assay [6] was below 50% each time. Also, the inhibition is below 50% in assay [7] and above 90% in assay [8].
